Published values gathered from unrelated publications.
Protocols differ between the studies behind these lines.
Target: Mitogen-activated protein kinase kinase kinase 20 (MAP3K20, Homo sapiens, UniProt Q9NYL2)

| Compound | observed | technique | tested at | remaining binding |
| --- | --- | --- | --- | --- |
| O=c1nc(-c2ccccn2)sc2ccccc12 | binding | competition with immobilised ligand | 1 µM | 87% |
| CN(C)c1ncc(F)c(-c2cnn3ncccc23)n1 | binding |  | 1 µM | 96% |
| O=C(NCCCN1CCOCC1)c1ccc(Nc2nccc(-c3cc4ccccc4s3)n2)cc1 | binding | competition with immobilised ligand | 1 µM | 62% |
| Cc1cc(C)c(-n2ccn3nc(-c4cccnc4)cc23)cc1NC(=O)c1cc(C#N)cc(S(F)(F)(F)(F)F)c1 | cell-free assay | competition with immobilised ligand | 0.1 µM | 97.5% |
| N[C@@H]1CCN(c2nccc(-c3cnn4ncccc34)n2)C1 | binding |  | 1 µM | 100% |
| C=CC(=O)N1CCC(C(=O)NCC(=O)N2CCN(c3nc(-c4cnc(N)nc4C(F)F)nc(N4CCOCC4)n3)CC2)CC1 | binding | competition with immobilised ligand | 1 µM | 100% |
| c1cncc(-c2cccc(Nc3nccc(NC4CCCCC4)n3)c2)c1 | binding | competition with immobilised ligand | 10 µM | 93% |
| FC(F)(F)Oc1cccc(-c2cnc3ccc(-c4ccncc4)nn23)c1 | binding | competition with immobilised ligand | 5 µM | 20% |
| COc1cnc(Nc2cccc(S(N)(=O)=O)c2)nc1N1CCN(c2ccccc2)C(=O)C1 | binding | competition with immobilised ligand | 1 µM | 100% |
| F[C@@H]1CCN(c2nccc(-c3cnn4ncccc34)n2)C1 | binding |  | 1 µM | 76% |
| CS(=O)(=O)NCC[C@H](NC(=O)c1cncc2c1cnn2-c1ccc(F)cc1)c1ccnc(S(C)(=O)=O)c1 | cell-free assay | competition with immobilised ligand | 1 µM | 88% |
| C[C@@H]1CCN(c2nccc(-c3cnn4ncccc34)n2)C1 | binding |  | 1 µM | 100% |
| O=C(c1ccc(Nc2nccc(-c3cc4ccccc4s3)n2)cc1)N1CCC(N2CCCC2)CC1 | binding | competition with immobilised ligand | 1 µM | 69% |
| CN(C(=O)c1ccccc1)c1cc(N(C)c2ccc3c(c2)CCc2ccc(C(=O)NCCN4CCOCC4)cc2C3=O)ccc1F | cell-free assay | competition with immobilised ligand | 1 µM | 82% |
| CN(C)c1nccc(-c2cnc3ncccn23)n1 | binding |  | 1 µM | 89% |
| Cc1cc(-n2nc(Cc3cc(F)cc(C(F)(F)F)c3)nc2C)ccc1C(N)=O | cell-free assay | competition with immobilised ligand | 1 µM | 99% |
| CC1CCCN1c1nccc(-c2cnn3ncccc23)n1 (stereo not shown) | binding |  | 1 µM | 100% |
| O=C(O)[C@@H]1[C@@H](Cn2nnc3ccccc3c2=O)CC[C@H]1C(=O)c1ccc(OCCC2CCOCC2)cc1 | cell-free assay | competition with immobilised ligand | 1 µM | 91% |
| COc1ccnn2ncc(-c3ccnc(N(C)C)n3)c12 | binding |  | 1 µM | 100% |
| CCN1CCN(Cc2ccc(C(=O)Nc3ccc(C)c(Oc4ccc5c(c4)CC(=O)N5)c3)cc2C(F)(F)F)CC1 | binding | competition with immobilised ligand | 1 µM | 100% |
| O=C(NCC1CCOCC1)c1n[nH]cc1NC(=O)c1c(F)cccc1F | binding | competition with immobilised ligand | 1 µM | 100% |
| O=C(c1ccc(Nc2ncc(Cl)c(-c3ccc(Cl)s3)n2)cc1)N1CCC(N2CCCC2)CC1 | binding | competition with immobilised ligand | 1 µM | 65% |
